The target in assay [1] is Bifunctional dihydrofolate reductase-thymidylate synthase (Plasmodium falciparum K1, UniProt P13922, C59R/I164L/S108N). The assay can be described thus: Inhibitory activity against triple mutant dihydrofolate reductase (C59R S108N I164L DHFR).
Assay [2] has as its target Bifunctional dihydrofolate reductase-thymidylate synthase (Plasmodium falciparum K1) (UniProt P13922). The experiment in a line: Inhibitory activity against double mutant dihydrofolate reductase (C59R S108N DHFR), relative to trimethoprim. Put shortly: (§1)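 Wild-type and mutant P. falciparum DHFR expressed in E. coli BL21(DE3)pLysS. Ki calculated assuming inhibitors compete with substrate at the active site.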

Assay [3] has the same target. The experiment in a line: Inhibitory activity against triple mutant dihydrofolate reductase (C59R S108N I164L DHFR), relative to trimethoprim. Put shortly: as §1
The target is the same in assay [4]. The assay can be described thus: Inhibitory activity against wild-type dihydrofolate reductase (S108N DHFR), relative to trimethoprim. In outline:
as §1

The target in assay [5] is Bifunctional dihydrofolate reductase-thymidylate synthase (Plasmodium falciparum K1, UniProt P13922). The assay can be described thus: Inhibitory activity against double mutant dihydrofolate reductase (C59R+S108N DHFR).
Sequence of Bifunctional dihydrofolate reductase-thymidylate synthase (Plasmodium falciparum K1, UniProt P13922) (P13922 whole entry): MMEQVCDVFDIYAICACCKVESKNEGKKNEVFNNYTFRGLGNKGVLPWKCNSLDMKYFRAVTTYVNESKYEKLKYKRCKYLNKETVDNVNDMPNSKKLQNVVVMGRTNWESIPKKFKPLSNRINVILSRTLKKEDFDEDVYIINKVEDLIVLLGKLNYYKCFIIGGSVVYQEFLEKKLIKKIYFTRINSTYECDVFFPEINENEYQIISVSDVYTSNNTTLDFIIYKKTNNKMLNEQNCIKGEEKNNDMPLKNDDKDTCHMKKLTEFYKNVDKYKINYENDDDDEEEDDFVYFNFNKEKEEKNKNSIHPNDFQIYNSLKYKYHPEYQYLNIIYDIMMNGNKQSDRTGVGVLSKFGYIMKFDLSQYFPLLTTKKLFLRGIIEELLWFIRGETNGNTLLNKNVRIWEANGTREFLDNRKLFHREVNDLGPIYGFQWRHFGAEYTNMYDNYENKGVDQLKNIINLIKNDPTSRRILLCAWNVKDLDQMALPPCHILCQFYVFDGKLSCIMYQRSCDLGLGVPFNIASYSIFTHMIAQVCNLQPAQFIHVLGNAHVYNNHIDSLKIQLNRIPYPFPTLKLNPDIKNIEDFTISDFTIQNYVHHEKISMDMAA
Assay [6] addresses Bifunctional dihydrofolate reductase-thymidylate synthase (Plasmodium falciparum K1, UniProt P13922, C59R/I164L/N51I/S108N). The experiment in a line: Inhibitory activity against quadruple mutant dihydrofolate reductase (N51I C59R S108N I164L DHFR).
Assay [7] has as its target Bifunctional dihydrofolate reductase-thymidylate synthase (Plasmodium falciparum K1) (UniProt P13922). The assay can be described thus: Inhibitory activity against quadruple mutant dihydrofolate reductase (N51I C59R S108N I164L DHFR), relative to trimethoprim. Put shortly:
as §1

Sequence of Bifunctional dihydrofolate reductase-thymidylate synthase (Plasmodium falciparum K1) (P13922 whole entry, looked up): as the sequence (P13922 whole entry) above
Sequence of Bifunctional dihydrofolate reductase-thymidylate synthase (Plasmodium falciparum K1, UniProt P13922, C59R/I164L/N51I/S108N) (P13922 whole entry, looked up, stated change not applied): as the sequence (P13922 whole entry) above
Sequence of Bifunctional dihydrofolate reductase-thymidylate synthase (Plasmodium falciparum K1, UniProt P13922, C59R/I164L/S108N) (P13922 whole entry, looked up, stated change not applied): as the sequence (P13922 whole entry) above

As for `Nc1ncc(Cc2ccc(OCCCc3ccccc3)cc2)c(N)n1`, the Ki (in general, a dissociation constant, usually derived from enzyme kinetics or from competition with a known ligand) in assay [1] amounted to 3040 nM; in assay [5], 58.1 nM; in assay [6] it was 801 nM. Also, the Relative activity in assay [2] came out at 0.44; in assay [3], 0.54; in assay [4], 0.57; in assay [7], 0.12.
With `COc1cc(Cc2cnc(N)nc2N)ccc1OCCCc1ccccc1`, the values for the Ki in assay [1] and in assay [6] were 3100 nM and 1120 nM, respectively. Also, the Relative activity in assay [2] worked out at 0.33; in assay [3], 0.54; in assay [4] it was 0.17; in assay [7], 0.17.
On to `CCCCCOc1cc(Cc2cnc(N)nc2N)ccc1OC`, for which the figures for the Ki in assay [1], in assay [5] and in assay [6] were 253 nM, 134 nM and 444 nM, respectively. The Relative activity in assay [2] turned out to be 0.5; in assay [3], 0.04; in assay [4], 0.2; in assay [7], 0.1.
`CCCOc1ccc(Cc2cnc(N)nc2N)cc1`: the Ki in assay [1] was found to be 1090 nM; in assay [5] it was 211 nM; in assay [6], 1520 nM. The Relative activity in assay [2] came to 0.9; in assay [3], 0.2; in assay [4], 1.5; in assay [7], 0.2.
Regarding `CCc1nc(N)nc(N)c1Cc1ccc(OCc2ccccc2)c(OC)c1`, the Ki was found to be 3740 nM in assay [1], 60.1 nM in assay [5] and 732 nM in assay [6]. The Relative activity in assay [2] was 0.25; in assay [3] it was 0.66; in assay [4] it was 0.3; in assay [7], 0.11.
On to `CCCCCCCOc1ccc(Cc2cnc(N)nc2N)cc1`, for which the Ki in assay [1] is 2210 nM; in assay [5] it was 196 nM; in assay [6] it was 1380 nM. Moreover, the Relative activity in assay [2] was 0.8; in assay [3], 0.4; in assay [4], 1.7; in assay [7], 0.2.
Consider `COc1ccc(Cc2cnc(N)nc2N)cc1OC` [DIAVERIDINE], for which the Ki in assay [1] came out at 2650 nM; in assay [5], 235 nM; in assay [6], 13900 nM. The Relative activity in assay [2] amounted to 1; in assay [3], 0.5; in assay [4], 1.1; in assay [7], 2.1.
For the compound `CCCCOc1cc(Cc2cnc(N)nc2N)ccc1OC`, the Ki in assay [1] is 772 nM; in assay [5], 194 nM; in assay [6] it was 1030 nM. Besides, the Relative activity in assay [2] was 0.8; in assay [3], 0.1; in assay [4], 0.2; in assay [7], 0.2.
Regarding `COc1ccc(Cc2cnc(N)nc2N)cc1`, the Ki in assay [1] was 3960 nM; in assay [5] it was 464 nM; in assay [6], 20500 nM. Further, the Relative activity in assay [2] was 1.9; in assay [3], 0.7; in assay [4] it was 2.3; in assay [7] it was 3.1.
Take `CCOc1cc(Cc2cnc(N)nc2N)ccc1OCCCc1ccccc1`: the Ki stood at 374 nM in assay [1], 10.6 nM in assay [5] and 525 nM in assay [6]. Moreover, the Relative activity in assay [2] is 0.08; in assay [3] it was 0.06; in assay [4], 0.1; in assay [7], 0.08.
Take `CCCOc1cc(Cc2c(N)nc(N)nc2CC)ccc1OCc1cc(OC)c(OC)c(OC)c1`: the inhibition constant (Ki) in assay [1] worked out at 154 nM; in assay [5] it was 48.7 nM; in assay [6] it was 693 nM. The Relative activity in assay [2] came to 0.2; in assay [3] it was 0.03; in assay [4] it was 0.17; in assay [7] it was 0.1.
On to `CCCCCCCOc1cc(Cc2cnc(N)nc2N)ccc1OC`, for which the Ki turned out to be 292 nM in assay [1], 104 nM in assay [5] and 445 nM in assay [6]. In addition, the Relative activity in assay [2] amounted to 0.4; in assay [3] it was 0.05; in assay [4], 0.3; in assay [7], 0.1.
As to `Nc1ncc(Cc2ccc(OCCCOCCCOc3ccccc3)cc2)c(N)n1`, the Ki in assay [1] was found to be 264 nM; in assay [5], 108 nM; in assay [6], 1590 nM. For the same compound, the Relative activity in assay [2] is 0.45; in assay [3] it was 0.05; in assay [4], 0.68; in assay [7], 0.24.
For `COc1cc(Cc2cnc(N)nc2N)ccc1OCc1cc(OC)c(OC)c(OC)c1`, the Ki in assay [1] is 47.6 nM; in assay [6], 124 nM.
On to `COc1ccc(Cc2cnc(N)nc2N)cc1OCc1ccccc1`, for which the values for the Ki in assay [1], in assay [5] and in assay [6] were 630 nM, 143 nM and 1130 nM, respectively. Also, the Relative activity in assay [2] came to 0.6; in assay [3], 0.11; in assay [4], 0.7; in assay [7] it was 0.2.
Turning to `Nc1ncc(Cc2ccc(OCCCOc3ccccc3)cc2)c(N)n1`, the results for the inhibition constant Ki in assay [1], in assay [5] and in assay [6] were 471 nM, 170 nM and 2260 nM, respectively. Further, the Relative activity was found to be 0.7 in assay [2], 0.08 in assay [3], 0.63 in assay [4] and 0.34 in assay [7].
`COc1cc(Cc2cnc(N)nc2N)ccc1OCCCOCCCOc1ccccc1`: the Ki in assay [1] is 425 nM; in assay [5] it was 154 nM; in assay [6], 2190 nM. The Relative activity in assay [2] was 0.63; in assay [3] it was 0.07; in assay [4], 0.18; in assay [7] it was 0.33.
On to `CCOc1cc(Cc2cnc(N)nc2N)ccc1OCCCOCCCOc1ccccc1`, for which the Ki stood at 314 nM in assay [1], 46.9 nM in assay [5] and 937 nM in assay [6]. The Relative activity in assay [2] was found to be 0.19; in assay [3] it was 0.06; in assay [4] it was 0.22; in assay [7] it was 0.14.
Take `CCOc1cc(Cc2cnc(N)nc2N)ccc1OCCCOc1ccccc1`: the values for the Ki in assay [1], in assay [5] and in assay [6] were 166 nM, 47.7 nM and 770 nM, respectively. In addition, the Relative activity in assay [2] was 0.2; in assay [3], 0.03; in assay [4], 0.06; in assay [7], 0.12.
On to `CCOc1ccc(Cc2cnc(N)nc2N)cc1OC`, for which the Ki came to 3540 nM in assay [1], 187 nM in assay [5] and 11800 nM in assay [6]. The Relative activity in assay [2] amounted to 0.8; in assay [3] it was 0.6; in assay [4] it was 1.5; in assay [7], 1.8.
`CCCOc1cc(Cc2cnc(N)nc2N)ccc1OC`: the Ki is 144 nM in assay [1], 52.1 nM in assay [5] and 920 nM in assay [6]. For the same compound, the Relative activity in assay [2] is 0.2; in assay [3] it was 0.03; in assay [4], 0.2; in assay [7], 0.1.
For the compound `COc1cc(Cc2cnc(N)nc2N)ccc1OCCCOc1ccccc1`, the inhibition constant (Ki) worked out at 257 nM in assay [1], 37.1 nM in assay [5] and 606 nM in assay [6]. Further, the Relative activity in assay [2] amounted to 0.15; in assay [3] it was 0.05; in assay [4], 0.19; in assay [7], 0.09.
Turning to `CCCCCOc1ccc(Cc2cnc(N)nc2N)cc1`, the Ki is 539 nM in assay [1], 137 nM in assay [5] and 915 nM in assay [6]. For the same compound, the Relative activity amounted to 0.6 in assay [2], 0.1 in assay [3], 0.8 in assay [4] and 0.1 in assay [7].
As for `COc1cc(Cc2c(C)nc(N)nc2N)ccc1OCc1ccccc1`, the Ki in assay [1] is 66.3 nM; in assay [5], 89.5 nM; in assay [6], 93.4 nM. Besides, the Relative activity in assay [2] is 0.4; in assay [3], 0.01; in assay [4], 0.3; in assay [7], 0.01.
With `CCCCCOc1ccc(Cc2cnc(N)nc2N)cc1OCC`, the Ki in assay [1] was 1160 nM; in assay [5], 46.6 nM; in assay [6], 902 nM. Also, the Relative activity in assay [2] is 0.2; in assay [3], 0.2; in assay [4] it was 0.1; in assay [7], 0.1.

These data come from ChEMBL document CHEMBL1148379 (J Med Chem, 2004).
